Experimental data: ChEMBL document CHEMBL3272249, “Esters of N-tert-butylarterenol. Long-acting new bronchodilators with reduced cardiac effects” (J Med Chem, 1976)

What was measured:
Canis familiaris [1] = test: Cardiotoxicity in spontaneously respiring dog assessed as time of increase in heart rate at 10 to 20 mg/kg, iv relative to control; type: toxicity, organism-based, Canis lupus familiaris; parameters: dose 10-20 mg/kg, route intravenous; conditions: in vivo
In short: (§1)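 Anesthetized, spontaneously respiring dogs. Heart rate monitored by lead II EKG; blood pressure from right femoral artery by pressure transducer. Rise in heart rate (beats/min) scored ±=5-15, +=20-40, ++=40-60, +++=>60, n>4/dose; duration of the rise in h. Drug stocks freshly made in distilled water, diluted in physiological saline, kept on ice.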

Canis familiaris [2] = test: Bronchodilator activity in dog assessed as time of inhibition of carbachol or histamine-induced bronchoconstriction at 10 to 20 mg/kg, iv relative to control; type: functional, Canis lupus familiaris; conditions: dose mg/kg 10-20
In short: (§2)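 Dog with airway cannulated through a nonbreathing valve. Bronchoconstriction induced by iv carbachol (2–4 µg/kg) or histamine diphosphate (20–50 µg/kg); airway pressure recorded by pressure transducer. Each compound tested against both agonists in different animals, and results were combined and averaged. Bronchodilation = % inhibition of control constriction; degree scored as +, ++, +++ (20-45, 45-70, >70%) from higher dose, ≥3 dogs/dose; duration in h.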

Canis familiaris [3] = test: Cardiotoxicity in spontaneously respiring dog assessed as degree of increase in heart rate at 10 to 20 mg/kg, iv relative to control; type: toxicity, organism-based, Canis lupus familiaris; parameters: dose 10-20 mg/kg, route intravenous; conditions: in vivo; in short: as §1
Canis familiaris [4] = test: Bronchodilator activity in dog assessed as degree of inhibition of carbachol or histamine-induced bronchoconstriction at 10 to 20 mg/kg, iv relative to control; type: functional, Canis lupus familiaris; conditions: dose mg/kg 10-20; in short: as §2
Canis familiaris [5] = test: Cardiotoxicity in spontaneously respiring dog assessed as time of increase in heart rate at 5 to 20 mg/kg, iv relative to control; type: toxicity, organism-based, Canis lupus familiaris; parameters: dose 5-20 mg/kg, route intravenous; conditions: in vivo; in short: as §1
Canis familiaris [6] = test: Bronchodilator activity in dog assessed as time of inhibition of carbachol or histamine-induced bronchoconstriction at 5 to 20 mg/kg, iv relative to control; type: functional, Canis lupus familiaris; conditions: dose mg/kg 5-20; in short: as §2
Canis familiaris [7] = test: Cardiotoxicity in spontaneously respiring dog assessed as degree of increase in heart rate at 5 to 20 mg/kg, iv relative to control; type: toxicity, organism-based, Canis lupus familiaris; parameters: dose 5-20 mg/kg, route intravenous; conditions: in vivo; in short: as §1
Canis familiaris [8] = test: Bronchodilator activity in dog assessed as degree of inhibition of carbachol or histamine-induced bronchoconstriction at 5 to 20 mg/kg, iv relative to control; type: functional, Canis lupus familiaris; conditions: dose mg/kg 5-20; in short: as §2
Canis familiaris [9] = test: Bronchodilator activity in dog assessed as time of inhibition of carbachol or histamine-induced bronchoconstriction at 5 mg/kg, iv relative to control; type: functional, Canis lupus familiaris
In short: (§3)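 Anesthetized dogs with an airway cannula and a nonbreathing valve. Bronchoconstriction was induced by iv carbachol (2–4 μg/kg) or histamine diphosphate (20–50 μg/kg) and read as change in airway pressure by transducer. Each compound was tested against both agonists in different dogs, and the results were combined and averaged. Effect is % inhibition of control constriction, with at least three dogs per dose. Drugs were dissolved fresh in distilled water, diluted in saline and kept on ice.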

Canis familiaris [10] = test: Bronchodilator activity in dog assessed as degree of inhibition of carbachol or histamine-induced bronchoconstriction at 5 mg/kg, iv relative to control; type: functional; conditions: Canis lupus familiaris
In short: (§4)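 Anesthetized dogs, trachea cannulated with a nonbreathing valve. Bronchoconstriction induced by iv carbachol (2–4 μg/kg) or histamine diphosphate (20–50 μg/kg) in separate animals, and airway pressure recorded by transducer. Drug stocks were made fresh in distilled water, diluted in saline and kept on ice. Read-out was percent inhibition of control constriction, averaged over at least three dogs per dose at the higher dose. Carbachol and histamine data were combined.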

Canis familiaris [11] = test: Cardiotoxicity in spontaneously respiring dog assessed as time of increase in heart rate at 5 to 10 mg/kg, iv relative to control; type: toxicity, organism-based, Canis lupus familiaris; parameters: dose 5-10 mg/kg, route intravenous; conditions: in vivo
In short: (§5)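 Anesthetized, spontaneously respiring dogs. Heart rate was taken from a lead II EKG, and blood pressure from the right femoral artery by transducer. The increase in heart rate (beats/min) was scored on a graded scale with more than 4 dogs per dose, and its duration was recorded. Drugs were dissolved fresh in distilled water, diluted in physiological saline and kept on ice.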

Canis familiaris [12] = test: Bronchodilator activity in dog assessed as time of inhibition of carbachol or histamine-induced bronchoconstriction at 440 to 880 mg/kg, it relative to control; type: functional, Canis lupus familiaris; conditions: dose mg/kg 440-880; route endotracheal; in short: as §3
Canis familiaris [13] = test: Bronchodilator activity in dog assessed as time of inhibition of carbachol or histamine-induced bronchoconstriction at 5 to 10 mg/kg, iv relative to control; type: functional, Canis lupus familiaris; conditions: dose mg/kg 5-10; in short: as §3
Canis familiaris [14] = test: Cardiotoxicity in spontaneously respiring dog assessed as degree of increase in heart rate at 5 to 10 mg/kg, iv relative to control; type: toxicity, organism-based, Canis lupus familiaris; parameters: dose 5-10 mg/kg, route intravenous; conditions: in vivo; in short: as §5
Canis familiaris [15] = test: Bronchodilator activity in dog assessed as degree of inhibition of carbachol or histamine-induced bronchoconstriction at 440 to 880 mg/kg, it relative to control; type: functional, Canis lupus familiaris; conditions: dose mg/kg 440-880; route endotracheal; in short: as §4
Canis familiaris [16] = test: Bronchodilator activity in dog assessed as degree of inhibition of carbachol or histamine-induced bronchoconstriction at 5 to 10 mg/kg, iv relative to control; type: functional, Canis lupus familiaris; conditions: dose mg/kg 5-10; in short: as §4
Canis familiaris [17] = test: Cardiotoxicity in spontaneously respiring dog assessed as time of increase in heart rate at 50 to 100 mg/kg, iv relative to control; type: toxicity, organism-based, Canis lupus familiaris; parameters: dose 50-100 mg/kg, route intravenous; conditions: in vivo
In short: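 Anesthetized, spontaneously respiring dogs. Heart rate monitored by lead II EKG, with blood pressure taken from the right femoral artery by pressure transducer and recorded on a polygraph. Drug stocks made fresh in distilled water, diluted in physiological saline and kept on ice. Dosing was iv, id or it as listed. The duration of the heart-rate increase was recorded in h, with more than 4 dogs per dose.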

Canis familiaris [18] = test: Bronchodilator activity in dog assessed as time of inhibition of carbachol or histamine-induced bronchoconstriction at 50 to 100 mg/kg, iv relative to control; type: functional, Canis lupus familiaris; conditions: dose mg/kg 50-100; in short: as §3
Canis familiaris [19] = test: Cardiotoxicity in spontaneously respiring dog assessed as degree of increase in heart rate at 50 to 100 mg/kg, iv relative to control; type: toxicity, organism-based, Canis lupus familiaris; parameters: dose 50-100 mg/kg, route intravenous; conditions: in vivo; in short: as §5
Canis familiaris [20] = test: Bronchodilator activity in dog assessed as degree of inhibition of carbachol or histamine-induced bronchoconstriction at 50 to 100 mg/kg, iv relative to control; type: functional, Canis lupus familiaris; conditions: dose mg/kg 50-100; in short: as §4
Canis familiaris [21] = test: Cardiotoxicity in spontaneously respiring dog assessed as time of increase in heart rate at 400 to 800 mg/kg, it relative to control; type: toxicity, organism-based, Canis lupus familiaris; parameters: dose 400-800 mg/kg, route endotracheal; conditions: in vivo, inhaled_or_intranasal; in short: as §5
Canis familiaris [22] = test: Bronchodilator activity in dog assessed as time of inhibition of carbachol or histamine-induced bronchoconstriction at 400 to 800 mg/kg, it relative to control; type: functional, Canis lupus familiaris; conditions: dose mg/kg 400-800; route endotracheal
In short: (§6)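 Dog airway model: anesthetized, cannulated via a nonbreathing valve, with airway pressure changes recorded after iv carbachol (2–4 μg/kg) or histamine diphosphate (20–50 μg/kg) challenge, each agonist in different animals. Compounds were given iv, intraduodenally or intratracheally from fresh aqueous stocks diluted in saline. Duration (h) of inhibition of induced bronchoconstriction was followed, and the two agonist datasets were pooled.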

Canis familiaris [23] = test: Cardiotoxicity in spontaneously respiring dog assessed as degree of increase in heart rate at 400 to 800 mg/kg, it relative to control; type: toxicity, organism-based, Canis lupus familiaris; parameters: dose 400-800 mg/kg, route endotracheal; conditions: in vivo, inhaled_or_intranasal; in short: as §5
Canis familiaris [24] = test: Bronchodilator activity in dog assessed as degree of inhibition of carbachol or histamine-induced bronchoconstriction at 400 to 800 mg/kg, it relative to control; type: functional, Canis lupus familiaris; conditions: dose mg/kg 400-800; route endotracheal; in short: as §4
Canis familiaris [25] = test: Cardiotoxicity in spontaneously respiring dog assessed as time of increase in heart rate at 4 to 8 mg/kg, iv relative to control; type: toxicity, organism-based, Canis lupus familiaris; parameters: dose 4-8 mg/kg, route intravenous; conditions: in vivo; in short: as §5
Canis familiaris [26] = test: Bronchodilator activity in dog assessed as time of inhibition of carbachol or histamine-induced bronchoconstriction at 4 to 8 mg/kg, iv relative to control; type: functional, Canis lupus familiaris; conditions: dose mg/kg 4-8; in short: as §6
Canis familiaris [27] = test: Bronchodilator activity in dog assessed as time of inhibition of carbachol or histamine-induced bronchoconstriction at 200 to 400 mg/kg, id relative to control; type: functional, Canis lupus familiaris; conditions: dose mg/kg 200-400; route intraduodenal; in short: as §6
Canis familiaris [28] = test: Bronchodilator activity in dog assessed as time of inhibition of carbachol or histamine-induced bronchoconstriction at 380 mg/kg, it relative to control; type: functional, Canis lupus familiaris; conditions: route endotracheal; in short: as §6
Canis familiaris [29] = test: Cardiotoxicity in spontaneously respiring dog assessed as degree of increase in heart rate at 4 to 8 mg/kg, iv relative to control; type: toxicity, organism-based, Canis lupus familiaris; parameters: dose 4-8 mg/kg, route intravenous; conditions: in vivo; in short: as §5
Canis familiaris [30] = test: Bronchodilator activity in dog assessed as degree of inhibition of carbachol or histamine-induced bronchoconstriction at 4 to 8 mg/kg, iv relative to control; type: functional, Canis lupus familiaris; conditions: dose mg/kg 4-8; in short: as §4
Canis familiaris [31] = test: Bronchodilator activity in dog assessed as degree of inhibition of carbachol or histamine-induced bronchoconstriction at 200 to 400 mg/kg, id relative to control; type: functional, Canis lupus familiaris; conditions: dose mg/kg 200-400; route intraduodenal; in short: as §4
Canis familiaris [32] = test: Bronchodilator activity in dog assessed as degree of inhibition of carbachol or histamine-induced bronchoconstriction at 380 mg/kg, it relative to control; type: functional; conditions: Canis lupus familiaris, route endotracheal; in short: as §4

Compound: CC(C)(C)NC[C@H](O)c1ccc(OC(=O)C(C)(C)C)c(O)c1.CS(=O)(=O)O
- Time (Canis familiaris [1]): < 0.5 h
- Time (Canis familiaris [2]): <2 h
- Activity (Canis familiaris [3]): 40%
- inhibition (INH) (Canis familiaris [4]): 45%

Compound: CC(C)CC(=O)Oc1ccc([C@@H](O)CNC(C)(C)C)cc1O.CS(=O)(=O)O
- Time (Canis familiaris [5]): < 1 h
- Time (Canis familiaris [6]): <2 h
- Activity (Canis familiaris [7]): 40%
- inhibition (INH) (Canis familiaris [8]): 45%

Compound: CC(C)(C)CC(=O)Oc1ccc([C@@H](O)CNC(C)(C)C)cc1O.CS(=O)(=O)O
- Time (Canis familiaris [9]): >3 h
- inhibition in vivo at 5 mg/kg (Canis familiaris [10]): 45%

Compound: CS(=O)(=O)O.Cc1ccc(C(=O)Oc2ccc([C@@H](O)CNC(C)(C)C)cc2O)cc1
- Time (Canis familiaris [11]): < 0.5 h
- Time (Canis familiaris [12]): <2 h
- Time (Canis familiaris [13]): >3 h
- Activity (Canis familiaris [14]): 40 beats/min
- inhibition (INH) (Canis familiaris [15]): 45%
- inhibition (INH) (Canis familiaris [16]): 45%

Compound: CS(=O)(=O)O.Cc1cccc(C(=O)Oc2ccc([C@@H](O)CNC(C)(C)C)cc2O)c1
- Time (Canis familiaris [17]): < 0.5 h
- Time (Canis familiaris [12]): <2 h
- Time (Canis familiaris [18]): <2 h
- Activity (Canis familiaris [19]): 40 beats/min
- inhibition (INH) (Canis familiaris [15]): >70%
- inhibition (INH) (Canis familiaris [20]): >70%

Compound: COc1ccc(C(=O)Oc2ccc([C@@H](O)CNC(C)(C)C)cc2O)cc1.Cl
- Time (Canis familiaris [21]): < 0.5 h
- Time (Canis familiaris [22]): <2 h
- Activity (Canis familiaris [23]): 20%
- inhibition (INH) (Canis familiaris [24]): 45%

Compound: CCCC(=O)Oc1ccc([C@@H](O)CNC(C)(C)C)cc1OC(=O)CCC.Cl
- Time (Canis familiaris [25]): < 1 h
- Time (Canis familiaris [26]): <2 h
- Time (Canis familiaris [27]): >3 h
- Time (Canis familiaris [28]): <2 h
- Activity (Canis familiaris [29]): 20 beats/min
- inhibition (INH) (Canis familiaris [30]): >70%
- inhibition (INH) (Canis familiaris [31]): >70%
- inhibition in vivo at 380 mg/kg (Canis familiaris [32]): > 70%
